Where “and” joins values, the source holds several entries; their conditions need not be identical. Equal values may be shown once.
Legend:
SLC19A1 [1] = target: T1, SLC19A1 (Homo sapiens, UniProt P41440); assay: [32P] 2’3’-cGAMP uptake and competition uptake assay in THP-1 cells; assay type: cell-based; conditions: for 2’3’-cGAMP uptake, time course with inhibitor in culture medium: 500 μM, various cell lines (THP-1, U937, K562); for IC50: IC50, competition of [32P] 2’3’-cGAMP uptake, THP-1 cells, varying concentrations of competing, unlabeled ligand, 1 nM [32P] 2’3’-cGAMP; for [32P] 2’3’-cGAMP uptake in presence of unlabeled nucleotide: 200 μM competing; for CDN uptake and/or stimulation: human cells; for CDN uptake: human cell lines and primary cells ex vivo
T1 sequence (P41440 1-591): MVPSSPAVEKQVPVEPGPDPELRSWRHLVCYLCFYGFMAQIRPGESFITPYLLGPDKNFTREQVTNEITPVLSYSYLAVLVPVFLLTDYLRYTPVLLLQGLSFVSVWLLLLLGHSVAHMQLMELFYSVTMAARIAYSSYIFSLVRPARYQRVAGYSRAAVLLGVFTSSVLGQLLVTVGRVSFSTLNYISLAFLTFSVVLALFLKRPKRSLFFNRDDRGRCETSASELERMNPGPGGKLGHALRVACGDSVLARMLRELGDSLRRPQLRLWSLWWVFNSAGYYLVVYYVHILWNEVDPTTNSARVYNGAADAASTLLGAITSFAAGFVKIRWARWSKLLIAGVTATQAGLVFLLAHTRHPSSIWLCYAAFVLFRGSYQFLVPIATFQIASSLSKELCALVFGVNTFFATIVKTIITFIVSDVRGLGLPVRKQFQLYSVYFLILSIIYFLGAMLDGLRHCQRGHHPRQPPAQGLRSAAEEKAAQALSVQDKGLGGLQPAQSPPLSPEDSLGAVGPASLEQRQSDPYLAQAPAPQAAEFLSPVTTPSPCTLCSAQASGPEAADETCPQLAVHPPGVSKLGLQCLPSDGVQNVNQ

THP-1 cells = assay type: cell-based, human; conditions: hIFN-β 100 ng/ml, sulfasalazine at high concentrations
SLC19A1 [2] = target: T1, SLC19A1; assay: [32P] 2’3’-cGAMP uptake assay in human PBMCs; assay type: cell-based
SLC19A1 [3] = target: T1, SLC19A1; assay: [3H]-methotrexate uptake assay in THP-1 cells; assay type: cell-based; conditions: SLC19A1-depleted THP-1 cells, 1h
Outline: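 Cells washed and resuspended at 4x10^6/ml in MHS buffer (20 mM HEPES, 235 mM sucrose, pH 7.4 with MgO). Exposed to 12.3 nM [3H]-methotrexate at 37°C and 5% CO2 for 1 h. Radioactivity was counted by liquid scintillation for 3 min per sample, and counts per minute were normalized to total protein.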

murine splenocytes = assay: [32P] 2’3’-cGAMP uptake assay in primary murine splenocytes; assay type: cell-based, mouse; conditions: 500 μM competing, unlabeled
STING = STING pathway activation; assay type: cell-based, human; conditions: THP-1 pre-treated with 5 μM
Outline: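 Stimulated 4 h with 100 µM 2'3'-cGAMP, with or without digitonin (5 µg/mL). Read-outs were IFNB1 mRNA by RT-qPCR and STING dimerization/phosphorylation by semi-native PAGE immunoblot. Means of n=2 technical replicates.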

SLC19A1 [4] = target: T1, SLC19A1; assay: [32P] 2’3’-cGAMP uptake assay in K562 cells; assay type: cell-based; conditions: 5 μM, one hour
[5] = 500 μM excess, unlabeled, three hours, six healthy donors

Row | Compound | 2’3’-cGAMP uptake, time course with inhibitor in culture medium (SLC19A1 [1]) | IC50 (SLC19A1 [1]) | effect on reporter responses to hIFN-β (THP-1 cells) | [32P] 2’3’-cGAMP uptake in PBMCs (SLC19A1 [2]; [5]) | CDN uptake and/or stimulation (SLC19A1 [1]) | other results
1 | CN1c2c(nc(N)[nH]c2=O)NCC1CNc1ccc(C(=O)N[C@@H](CCC(=O)O)C(=O)O)cc1 (stereo partly shown) [5-me-THF, 5-methyl-tetrahydrofolic acid] | Sustained inhibition | 4.1 nM | did not inhibit | strongly inhibited |  | completeness of inhibition of [32P] 2’3’-cGAMP uptake (SLC19A1 [1]; THP-1, compared to the other (anti-) folates): did not observe complete inhibition; trans-stimulation of 2’3’-cGAMP influx by preloading the cells (SLC19A1 [1]; THP-1, preloaded 30 min, washed, [32P] 2’3’-cGAMP for one hour): augmented
2 | Nc1ncnc2c1ncn2[C@@H]1O[C@H](COP(=O)(O)O)[C@@H](O)[C@H]1O [AMP] |  |  |  |  |  | [32P] 2’3’-cGAMP uptake in presence of unlabeled nucleotide (SLC19A1 [1]; THP-1, one hour): slightly inhibited
3 | Nc1nc2c(ncn2[C@@H]2O[C@H](COP(=O)(O)O)[C@@H](O)[C@H]2O)c(=O)[nH]1 [GMP] |  |  |  |  |  | [32P] 2’3’-cGAMP uptake in presence of unlabeled nucleotide (SLC19A1 [1]; THP-1, one hour): slightly inhibited
4 | Nc1nc(=O)c2nc(CNc3ccc(C(=O)N[C@@H](CCC(=O)O)C(=O)O)cc3)cnc2[nH]1 [folic acid] | Sustained inhibition | 4800 nM and 4790 nM |  |  | almost completely blocked | 
5 | CN(Cc1cnc2nc(N)nc(N)c2n1)c1ccc(C(=O)N[C@@H](CCC(=O)O)C(=O)O)cc1 [methotrexate] | Sustained inhibition |  | did not inhibit | strongly inhibited | almost completely blocked | CDN uptake (SLC19A1 [1]): inhibited; uptake of methotrexate in SLC19A1-depleted cells (SLC19A1 [3]): nearly abolished; 2’3’-cGAMP uptake by murine splenocytes (murine splenocytes): did not inhibit
6 | O=C(O)c1cc(/N=N/c2ccc(S(=O)(=O)Nc3ccccn3)cc2)ccc1O [sulfasalazine] | Sustained inhibition | 2100 nM and 2060 nM | blocked | strongly inhibited | almost completely blocked | CDN uptake (SLC19A1 [1]): inhibited
7 | N-hydroxysuccinimide (NHS)-methotrexate [NHS-methotrexate] |  |  |  |  |  | 2’3’-cGAMP influx in treated cells (SLC19A1 [1]; THP-1, 5 μM, one hour): much reduced; STING activation by 2’3’-cGAMP (STING): blocks STING activation; 2’3’-cGAMP influx in treated cells (SLC19A1 [4]): much reduced; [32P] 2’3’-cGAMP uptake in PBMCs (SLC19A1 [2]; 5 μM pre-treatment, one hour, four healthy donors): strongly inhibited
